Only some compounds are listed: those with a hit (about 5.7% of all), similar ones and a draw of the others.
SKKanGAS inh: S. pyogenes SKKanGAS growth inhibitors in kanamycin, primary screen, streptokinase expression inhibitor project, SKKanGAS strain, BacTiter-Glo luminescence; AID 1662, 2009; inhibition, % at 7.5 µM; 6 h; 300,000 compounds, 1.3% hits;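 active = mean replicate score, as percent of positive control median, at least 50; inconclusive = mean below 50 but one replicate at or above 50; inactive = mean and every replicate below 50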;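 note: strain carries kanamycin resistance gene driven by streptokinase promoter and grows in 40 µg/ml kanamycin; loss of luminescence reflects streptokinase promoter inhibition or plain growth inhibition; 0% = median of DMSO wells and 100% = positive control at its reference dose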
Mdm2-MdmX inh: inhibitors of human Mdm2-MdmX association, primary screen, cell-based, luminescence, split luciferase, SaOS-2, uHTS. Protein Mdm4 (Homo sapiens) + E3 ubiquitin-protein ligase Mdm2 (Homo sapiens), …. SaOS-2 split-luciferase Mdm2/MdmX complementation. inhibition, % at 8 µM. 330,000 compounds, 3% hits;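 active = inhibition of at least 50% at 8 µM in the primary screen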
Target sequence (O15151 whole entry, looked up): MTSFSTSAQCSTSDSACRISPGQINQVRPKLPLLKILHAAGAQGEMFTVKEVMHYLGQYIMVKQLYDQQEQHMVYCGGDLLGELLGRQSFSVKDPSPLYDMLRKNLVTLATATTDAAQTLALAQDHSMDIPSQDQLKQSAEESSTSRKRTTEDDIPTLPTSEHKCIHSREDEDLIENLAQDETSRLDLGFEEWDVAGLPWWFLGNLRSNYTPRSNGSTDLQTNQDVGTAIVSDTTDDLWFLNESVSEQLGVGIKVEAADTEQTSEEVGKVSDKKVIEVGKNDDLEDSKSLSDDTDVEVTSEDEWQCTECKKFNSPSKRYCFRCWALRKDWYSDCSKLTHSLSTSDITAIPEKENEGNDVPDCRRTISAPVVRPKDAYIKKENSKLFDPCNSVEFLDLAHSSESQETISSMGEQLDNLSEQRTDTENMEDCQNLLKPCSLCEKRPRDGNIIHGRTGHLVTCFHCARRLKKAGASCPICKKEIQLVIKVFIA
Target sequence (Q00987 whole entry, looked up): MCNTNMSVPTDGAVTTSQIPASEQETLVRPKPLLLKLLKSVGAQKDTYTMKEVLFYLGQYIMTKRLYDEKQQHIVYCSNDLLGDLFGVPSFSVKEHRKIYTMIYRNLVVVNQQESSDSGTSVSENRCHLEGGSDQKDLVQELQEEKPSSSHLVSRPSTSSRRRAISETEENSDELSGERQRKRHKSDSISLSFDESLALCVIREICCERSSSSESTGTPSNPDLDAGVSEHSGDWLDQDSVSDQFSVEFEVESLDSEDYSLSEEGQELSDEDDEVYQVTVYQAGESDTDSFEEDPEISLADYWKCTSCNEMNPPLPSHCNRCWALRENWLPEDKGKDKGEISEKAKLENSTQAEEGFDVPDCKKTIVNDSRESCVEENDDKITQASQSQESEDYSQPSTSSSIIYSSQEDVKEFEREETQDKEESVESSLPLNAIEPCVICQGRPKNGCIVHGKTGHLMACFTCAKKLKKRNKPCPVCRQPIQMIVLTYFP
CSC inhib: cancer stem cell viability inhibitors, primary screen, luminescence; 300,000 compounds, 1.1% hits; cancer stem cell-like cells viability; AID 2717, 2010; inhibition, % at 7.5 µM; in the data active = inhibition above about 75%; inconclusive = no clear call, values can overlap the other calls; tested in HMLE shEcad cells
Beta cell apopt: inhibitors of cytokine-induced beta cell apoptosis, primary screen, luminescence | protection from apoptosis, % (no concentration beside the values) | INS-1E cytokine-induced death, ATP luminescence, 48 h; percent of positive-control rescue, neutral wells zero | 300,000 compounds, 0.8% hits | AID 435005, 2010;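 active = Every replicate reaches about 75%, or at least half do and their mean reaches it too, limit read from the data; inconclusive = At least half of replicates reach the limit but their mean does not; inactive = Under half of replicates reach the limit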;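 note: 0% = cytokine-treated negative control wells and 100% = positive control rescue; higher means more ATP so stronger rescue from cytokine killing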
T cruzi inh: inhibitors of intracellular T. cruzi growth, primary screen, luminescence, NIH3T3 host cells; T. cruzi beta-gal in NIH3T3, 90 h; inhibition, % (concentration not given with the values); 300,000 compounds, 1.4% hits;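 active = mean inhibition across valid replicates above about 55%, limit read from the data; inconclusive = mean below that limit but half or more replicates reach it; inactive = mean below it, under half of replicates reach it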;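 note: signal also drops with host cell toxicity which is not excluded here; 0% = plate median of DMSO wells and 100% = zero luminescence signal; higher percent means less beta-gal luminescence so fewer parasites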
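compound dosing = single 50 nL compound addition per well in DMSO | material = NIH/3T3 host cells with β-galactosidase reporter T. cruzi | input = 5,000 host fibroblasts per well | timing = ≥90 h infection period, 3 h prior cell attachment | read-out basis = percent inhibition of parasite-derived β-gal signal | detection = GalScreen β-gal luminescence, detergent lysis, 60 min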
Calb FLC: C. albicans growth inhibition with fluconazole, primary screen, CaCi-2 strain, Alamar Blue fluorescence | AID 1979, 2009 | C. albicans CaCi-2 (fluconazole-resistant clinical isolate) + fluconazole, 48 h | 300,000 compounds, 0.57% hits | growth inhibition, % (concentration not given with the values);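 active = growth inhibition above about 58% in most replicates, limit read from the data, passing the limit was not always enough; inconclusive = exactly half the replicates above a set limit; inactive = most replicates below a set limit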;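 note: all wells also contain fluconazole at 8 µg/ml as a sub-toxic cotreatment; 0% = median of DMSO wells and 100% = median of geldanamycin control wells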
An asterisk follows results filed as active; ? = inconclusive; / = not tested or not shown.

SMILES | SKKanGAS inh | Mdm2-MdmX inh | CSC inhib | Beta cell apopt | T cruzi inh | Calb FLC
CCC1Oc2ccccc2N(CC(=O)NCc2ccco2)C1=O (configuration not stated) | -6 | 7 | -6 | -2 | 4 | -3
CCc1sc(C(=O)NC2CCN(C)CC2)cc1Br | -4 | 25 | -7 | -3 | 62* | -8
Nc1c(Cl)cc(C2=NCCn3nc4cc(C(F)(F)F)ccc4c32)cc1Cl | 27 | -7 | 26 | 5 | 24 | 3
O=S(=O)(c1cccc(-c2n[nH]c(=S)n2-c2ccc(OC(F)(F)F)cc2)c1)N1CCOCC1 | / | -7 | 17 | 3 | / | /
O=C1/C(=C/c2cccnc2)SC(=NCc2ccccc2)N1Cc1ccccc1 | 54* | 14 | / | -5 | 63* | -8
COC(=O)C1C(=O)C2=C(CC1C)NC(=O)CC2c1cccc(C)c1 (configuration not stated) | 1 | -7 | 101* | 13 | 2 | -2
O=C(Nc1ccnn1C1CCN(C(=O)c2ccc(F)cc2)CC1)C1CCOC1 (configuration not stated) | 52* | 8 | -1 | / | -4 | 3
COc1cccc(-c2cc(C(=O)Nc3ccncc3)c3ccccc3n2)c1 | 5 | -5 | -5 | 15 | 48 | -9
O=C(Oc1cccc2cccnc12)c1cccc([N+](=O)[O-])c1 | 22 | -2 | -14 | 1 | -14 | -3
CCCCOc1ccc(/C=N/Nc2cc(N3CCOCC3)nc(C)n2)cc1 | 4 | 18 | 58 | 3 | 56* | 33
CN1c2ccc([N+](=O)[O-])cc2N(C)C1(C)c1ccccc1 (configuration not stated) | 9 | 39 | 8 | 10 | 57* | 1
COC1CCN(Cc2c(C(=O)N3CCN(C4CCCCC4)CC3)nc3ccccn23)CC1 | -13 | -2 | 5 | -6 | 59* | -2
CCn1ncc(C2=NOC(C(=O)NCc3ccc(OC)cc3)C2)c1C (configuration not stated) | 3 | / | / | -3 | 1 | 4
O=C(c1ccc(Cl)cc1Cl)C1(n2cncn2)Oc2ccccc2C1O (configuration not stated) | 5 | 25 | -1 | -2 | 55* | -21
Cc1ccc(C[n+]2cc(-c3ccc(Cl)cc3)n3c2CCC3)cc1 | 2 | 37 | 19 | 35 | / | -28
Cc1ccc2c(c1)N(C(=O)CCC(=O)NCCCN1CCC(Cc3ccccc3)CC1)CCO2 | -2 | 37 | 3 | 99* | -10 | 2
CCn1cc(C(=O)NCCC(=O)OC)c(=O)c2cc3c(cc21)OCO3 | 6 | 20 | -15 | -8 | -3 | -5
CCOc1ccc(NC(=O)c2cn(-c3ccc(OCC)cc3)c(=O)c3cc(OC)c(OC)cc23)cc1 | 6 | 19 | 8 | 1 | ? | 86*
CC(C)(C)Sc1ccc2nc3c(n2c1)CCCC3 | 8 | 7 | 25 | 101* | 8 | -4
COc1ccccc1Nc1nc(N)nc(CN2CCN(c3ccccc3F)CC2)n1 | 62* | -13 | -12 | -1 | -6 | 9
CC(C)c1csc(CN2CCCC(CCC(=O)NCc3ccccc3F)C2)n1 (configuration not stated) | -1 | 10 | 6 | 1 | 51 | 7
O=C(NNC(=O)c1cc2cc(Br)ccc2oc1=O)c1ccc(O)cc1O | 9 | 16 | 77* | 5 | -36 | -8
COCCNC(=O)c1cccc(OC2CCN(Cc3ccccc3C)CC2)c1 | 1 | -19 | 8 | / | 5 | 5
O=S1(=O)N=C(Nc2ccc(N3CCOCC3)cc2)c2ccccc21 | / | 14 | 0 | -1 | -5 | 86*
CCCc1cc(=O)oc2cc(C)cc(OCC(=O)NCCCN3CCOCC3)c12 | 3 | -33 | -26 | -1 | 13 | 0
SMILES | SKKanGAS inh | Mdm2-MdmX inh | CSC inhib | Beta cell apopt | T cruzi inh | Calb FLC
C/C(=N\NC1=NCCN1)c1ccc(N)c([N+](=O)[O-])c1 | 1 | -2 | -2 | -1 | 28 | 5
NC(=S)N/N=C/c1ccc(-c2cc(Cl)c(Cl)cc2Cl)o1 | 17 | 13 | 14 | 10 | 64* | -27
CCN(CC)c1nc(SCCOC(=O)Nc2ccccc2)nc(N(CC)CC)n1 | 10 | 18 | 81* | 8 | 68* | 5
O=C(Nc1ccc(N2CCCCC2)c(S(=O)(=O)Nc2ccccc2Cl)c1)c1cccnc1 | / | 30 | 63 | 4 | / | /
Cc1cccc(NC(=O)c2ccc3nc(N4CCOCC4)sc3c2)c1C | -3 | 16 | -5 | -2 | 5 | 10
O=[N+]([O-])c1ccc(/C=N/n2c(CO)nc3ccccc32)s1 | 12 | 34 | 0 | 81* | 67* | 25
CC(C)CC(=O)Nc1ncc([N+](=O)[O-])s1 | 5 | -34 | 1 | 4 | 37 | -2
N/C(=N\OC(=O)c1ccc(Br)cc1)c1ccccc1 | 6 | -115 | 1 | 8 | -6 | 4
O=C(COC(=O)c1ccc(F)c(S(=O)(=O)N2CCCCC2)c1)NCc1ccc(F)cc1 | -12 | -7 | -9 | 1 | -7 | 17
COCc1c(C(=O)N2CCN(CCOc3ccccc3)CC2)oc2ccccc12 | / | 25 | 4 | -2 | / | /
CC(=O)NC1=C(C#N)C(c2ccccc2)c2c(ccc3ccccc23)O1 (configuration not stated) | 13 | 29 | 78* | -5 | -21 | -1
N=C1C(c2ccccc2)=C(O)CN1NC(=O)c1ccc(Cl)cc1 | -2 | -2 | -14 | -9 | -20 | ?
c1ccc(-c2cc(-c3nc4ccccc4[nH]3)c3ccccc3n2)cc1 | 7 | 41 | 64 | 21 | 55* | ?
O=C(NCC(Cl)c1ccc2ccccc2c1)c1c(F)cccc1F (configuration not stated) | 5 | -4 | -14 | 4 | 9 | -1
CCOc1ccccc1CNC(=O)CCNS(=O)(=O)c1ccc2[nH]c(=O)oc2c1 | 0 | 29 | -11 | -5 | 10 | 3
COc1ccc(N2C(=O)CSC2c2cccc(F)c2)cc1 (configuration not stated) | 2 | 22 | / | / | 2 | 7
CCOC(=O)Cc1csc(NC(=O)c2ccc3ncsc3c2)n1 | 0 | 6 | -3 | 0 | -6 | 116*
COc1ccc(-c2cc(C(F)(F)F)nc(SCC(=O)Nc3cc(C)on3)n2)cc1 | -1 | 25 | -13 | -12 | 4 | -8
CCS(=O)(=O)N1Cc2ccccc2CC1C(=O)Nc1nnc(SCc2ccc(F)cc2)s1 (configuration not stated) | 54* | 11 | 16 | 4 | -2 | -2

Assay outcomes from PubChem.
